Reference: ChEMBL document CHEMBL1152825, “Pseudomonas aeruginosa may accumulate drug resistance mechanisms without losing its ability to cause bloodstream infections” (2007)
Converted amounts (≈) assume the structure as drawn.

Columns and labels:
Format in all cases: functional
Pseudomonas aeruginosa [1] = test: Antibacterial activity against beta-lactams resistant Pseudomonas aeruginosa isolate expressing MexXY-OprM pump by macrodilution technique
In short: (§1)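 MICs by agar macrodilution on Mueller-Hinton agar with calibrated divalent cations. Isolates were graded susceptible, intermediate or resistant by CLSI breakpoints. Resistance was defined as a ≥fourfold MIC rise over reference strain PAO1. Resistance mechanisms were assigned by RT-PCR (PAO1-derived overexpressing mutants as controls) and gene complementation.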

Pseudomonas aeruginosa [2] = test: Antibacterial activity against beta-lactams resistant Pseudomonas aeruginosa isolate expressing AmpC, MexXY-OprM pump by macrodilution technique; in short: as §1
Pseudomonas aeruginosa [3] = test: Antibacterial activity against Pseudomonas aeruginosa clinical isolates assessed as resistant rate by macrodilution technique
Pseudomonas aeruginosa [4] = test: Antibacterial activity against beta-lactams resistant Pseudomonas aeruginosa isolate expressing MexAB-OprM pump by macrodilution technique; in short: as §1
Pseudomonas aeruginosa [5] = test: Antibacterial activity against beta-lactams resistant Pseudomonas aeruginosa isolate expressing AmpC by macrodilution technique; in short: as §1
Pseudomonas aeruginosa [6] = test: Antibacterial activity against wild type Pseudomonas aeruginosa PAO1 by macrodilution technique
In short: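 Wild-type reference strain PAO1. MIC by agar macrodilution on Mueller-Hinton agar with calibrated divalent cations. It served as the baseline for defining a ≥fourfold MIC increase in clinical isolates, and as the expression reference in RT-PCR.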

Pseudomonas aeruginosa [7] = test: Antibacterial activity against Pseudomonas aeruginosa clinical isolates assessed as susceptible rate by macrodilution technique
Pseudomonas aeruginosa [8] = test: Antibacterial activity against beta-lactams resistant Pseudomonas aeruginosa isolate expressing PSE-1, MexXY-OprM pump by macrodilution technique; in short: as §1
Pseudomonas aeruginosa [9] = test: Antibacterial activity against Pseudomonas aeruginosa clinical isolate by macrodilution technique
Pseudomonas aeruginosa [10] = test: Antibacterial activity against beta-lactams resistant OprD-deficient Pseudomonas aeruginosa isolate by macrodilution technique; in short: as §1
Pseudomonas aeruginosa [11] = test: Antibacterial activity against aminoglycoside-resistant Pseudomonas aeruginosa isolate expressing AAC(6')-1, ANT(2'')-1 by macrodilution technique
In short: as §1, with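 “Bloodstream P. aeruginosa isolates from patients in six French teaching hospitals (1999–2004). MICs” for “MICs”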

Pseudomonas aeruginosa [12] = test: Antibacterial activity against wild type Pseudomonas aeruginosa isolate by macrodilution technique; in short: as §1
Pseudomonas aeruginosa [13] = test: Antibacterial activity against aminoglycoside-resistant Pseudomonas aeruginosa isolate expressing MexXY-OprM pump, AAC(6')-1 by macrodilution technique
In short: as §1, with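 “Bloodstream P. aeruginosa isolates from patients in six French teaching hospitals (1999–2004). MICs” for “MICs”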

Pseudomonas aeruginosa [14] = test: Antibacterial activity against aminoglycoside-resistant Pseudomonas aeruginosa isolate expressing MexXY-OprM pump, AAC(6')-1, AAC(3')-1 by macrodilution technique
In short: as §1, with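 “Bloodstream P. aeruginosa isolates from patients in six French teaching hospitals (1999–2004). MICs” for “MICs”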

Pseudomonas aeruginosa [15] = test: Antibacterial activity against aminoglycoside-resistant Pseudomonas aeruginosa isolate expressing MexXY-OprM pump, AAC(3')-1 by macrodilution technique
In short: as §1, with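 “Bloodstream P. aeruginosa isolates from patients in six French teaching hospitals (1999–2004). MICs” for “MICs”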

Pseudomonas aeruginosa [16] = test: Antibacterial activity against MexXY-OprM pump-independent aminoglycoside-resistant Pseudomonas aeruginosa isolate by macrodilution technique
In short: as §1, with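 “Bloodstream P. aeruginosa isolates from patients in six French teaching hospitals (1999–2004). MICs” for “MICs”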

Pseudomonas aeruginosa [17] = test: Antibacterial activity against aminoglycoside-resistant Pseudomonas aeruginosa isolate expressing MexXY-OprM pump by macrodilution technique
In short: as §1, with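 “Bloodstream P. aeruginosa isolates from patients in six French teaching hospitals (1999–2004). MICs” for “MICs”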

Pseudomonas aeruginosa [18] = test: Antibacterial activity against aminoglycoside-resistant Pseudomonas aeruginosa isolate expressing MexXY-OprM pump, ANT(2'')-1 by macrodilution technique
In short: as §1, with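 “Bloodstream P. aeruginosa isolates from patients in six French teaching hospitals (1999–2004). MICs” for “MICs”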

Pseudomonas aeruginosa [19] = test: Antibacterial activity against aminoglycoside-resistant Pseudomonas aeruginosa isolate expressing ANT(2'')-1 by macrodilution technique
In short: as §1, with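 “Bloodstream P. aeruginosa isolates from patients in six French teaching hospitals (1999–2004). MICs” for “MICs”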

Pseudomonas aeruginosa [20] = test: Antibacterial activity against aminoglycoside-resistant Pseudomonas aeruginosa isolate expressing AAC(6')-1 by macrodilution technique
In short: as §1, with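 “Bloodstream P. aeruginosa isolates from patients in six French teaching hospitals (1999–2004). MICs” for “MICs”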

Pseudomonas aeruginosa [21] = test: Antibacterial activity against aminoglycoside-resistant Pseudomonas aeruginosa isolate expressing MexXY-OprM pump, AAC(6')-1, ANT(2'')-1 by macrodilution technique
In short: as §1, with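 “Bloodstream P. aeruginosa isolates from patients in six French teaching hospitals (1999–2004). MICs” for “MICs”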

Pseudomonas aeruginosa [22] = test: Antibacterial activity against beta-lactams resistant Pseudomonas aeruginosa isolate expressing PSE-1 by macrodilution technique; in short: as §1
Pseudomonas aeruginosa [23] = test: Antibacterial activity against beta-lactams resistant Pseudomonas aeruginosa isolate expressing AmpC, MexAB-OprM pump, MexXY-OprM pump by macrodilution technique; in short: as §1
Pseudomonas aeruginosa [24] = test: Antibacterial activity against beta-lactams resistant Pseudomonas aeruginosa isolate expressing AmpC, PSE-1, MexXY-OprM pump by macrodilution technique; in short: as §1
Pseudomonas aeruginosa [25] = test: Antibacterial activity against beta-lactams resistant Pseudomonas aeruginosa isolate expressing OXA2 by macrodilution technique; in short: as §1
Pseudomonas aeruginosa [26] = test: Antibacterial activity against beta-lactams resistant Pseudomonas aeruginosa isolate expressing MexXY-OprM pump, TEM-2 by macrodilution technique; in short: as §1
Pseudomonas aeruginosa [27] = test: Antibacterial activity against beta-lactams resistant Pseudomonas aeruginosa isolate expressing AmpC, MexAB-OprM pump by macrodilution technique
In short: as §1, with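 “Bloodstream P. aeruginosa isolates from patients in six French teaching hospitals (1999–2004). MICs” for “MICs”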

Pseudomonas aeruginosa [28] = test: Antibacterial activity against beta-lactams resistant Pseudomonas aeruginosa isolate expressing MexAB-OprM pump, MexXY-OprM pump by macrodilution technique; in short: as §1
Pseudomonas aeruginosa [29] = test: Antibacterial activity against beta-lactams resistant Pseudomonas aeruginosa isolate expressing AmpC, MexXY-OprM pump, TEM-2 by macrodilution technique; in short: as §1

| Molecule | MIC (Pseudomonas aeruginosa [1]) [µg/mL] | MIC (Pseudomonas aeruginosa [2]) [µg/mL] | Activity (Pseudomonas aeruginosa [3]) [%] | MIC (Pseudomonas aeruginosa [4]) [µg/mL] | MIC (Pseudomonas aeruginosa [5]) [µg/mL] | MIC (Pseudomonas aeruginosa [6]) [µg/mL] | Activity (Pseudomonas aeruginosa [7]) [%] | MIC50 (Pseudomonas aeruginosa [9]) [µg/mL] | MIC90 (Pseudomonas aeruginosa [9]) [µg/mL] | MIC (Pseudomonas aeruginosa [11]) [µg/mL] | MIC (Pseudomonas aeruginosa [12]) [µg/mL] | MIC (Pseudomonas aeruginosa [13]) [µg/mL] | MIC (Pseudomonas aeruginosa [14]) [µg/mL] | MIC (Pseudomonas aeruginosa [15]) [µg/mL] | MIC (Pseudomonas aeruginosa [16]) [µg/mL] | MIC (Pseudomonas aeruginosa [17]) [µg/mL] | MIC (Pseudomonas aeruginosa [18]) [µg/mL] | MIC (Pseudomonas aeruginosa [19]) [µg/mL] | MIC (Pseudomonas aeruginosa [20]) [µg/mL] | MIC (Pseudomonas aeruginosa [21]) [µg/mL] | also measured |
| --- | --- | --- | --- | --- | --- | --- | --- | --- | --- | --- | --- | --- | --- | --- | --- | --- | --- | --- | --- | --- | --- |
| C[C@@H](O)[C@H]1C(=O)N2C(C(=O)O)=C(SCCNC=N)C[C@H]12 [IMIPENEM ANHYDROUS] | 8 (≈ 26.7 µM) | 16 (≈ 53.4 µM) | 10.8 | 4 (≈ 13.4 µM) | 8 (≈ 26.7 µM) | 1 (≈ 3.34 µM) | 82.5 | 2 (≈ 6.68 µM) | 16 (≈ 53.4 µM) | – | – | – | – | – | – | – | – | – | – | – | MIC (Pseudomonas aeruginosa [8]): 64 µg/mL (≈ 214 µM); MIC (Pseudomonas aeruginosa [10]): 8 µg/mL (≈ 26.7 µM) |
| CCN[C@@H]1C[C@H](N)[C@@H](O[C@H]2OC(CN)=CC[C@H]2N)[C@H](O)[C@H]1O[C@H]1OC[C@](C)(O)[C@H](NC)[C@H]1O [NETILMICIN] | – | – | 15 | – | – | 4 (≈ 8.41 µM) | 56.7 | 8 (≈ 16.8 µM) | 32 (≈ 67.3 µM) | > 128 | 4 (≈ 8.41 µM) | > 128 | > 128 | 16 (≈ 33.6 µM) | 16 (≈ 33.6 µM) | 16 (≈ 33.6 µM) | 16 (≈ 33.6 µM) | 8 (≈ 16.8 µM) | > 128 | > 128 | – |
| CC1(C)S[C@@H]2[C@H](NC(=O)[C@H](C(=O)O)c3ccsc3)C(=O)N2[C@H]1C(=O)O [TICARCILLIN] | 16 (≈ 41.6 µM) | 128 (≈ 333 µM) | 10.8 | 128 (≈ 333 µM) | 64 (≈ 166 µM) | 16 (≈ 41.6 µM) | 77.5 | 32 (≈ 83.2 µM) | 256 (≈ 666 µM) | – | 16 (≈ 41.6 µM) | – | – | – | – | – | – | – | – | – | MIC (Pseudomonas aeruginosa [22]): > 256 µg/mL; MIC (Pseudomonas aeruginosa [23]): 128 µg/mL (≈ 333 µM); MIC (Pseudomonas aeruginosa [24]): > 256 µg/mL; MIC (Pseudomonas aeruginosa [25]): 128 µg/mL (≈ 333 µM); MIC (Pseudomonas aeruginosa [26]): > 256 µg/mL; MIC (Pseudomonas aeruginosa [27]): 128 µg/mL (≈ 333 µM); MIC (Pseudomonas aeruginosa [8]): > 256 µg/mL; MIC (Pseudomonas aeruginosa [10]): 16 µg/mL (≈ 41.6 µM); MIC (Pseudomonas aeruginosa [28]): 128 µg/mL (≈ 333 µM); MIC (Pseudomonas aeruginosa [29]): > 256 µg/mL |
| NC[C@H]1O[C@H](O[C@H]2[C@H](O)[C@@H](O[C@H]3O[C@H](CO)[C@@H](O)[C@H](N)[C@H]3O)[C@H](N)C[C@@H]2N)[C@H](N)C[C@@H]1O [TOBRAMYCIN] | – | – | 21.7 | – | – | 0.5 (≈ 1.07 µM) | 77.5 | 1 (≈ 2.14 µM) | > 64 | 64 (≈ 137 µM) | 1 (≈ 2.14 µM) | > 64 | > 64 | 2 (≈ 4.28 µM) | 2 (≈ 4.28 µM) | 2 (≈ 4.28 µM) | > 64 | 16 (≈ 34.2 µM) | 32 (≈ 68.4 µM) | 64 (≈ 137 µM) | – |
| GENTAMICIN | – | – | 25 | – | – | 2 | 53.3 | 4 | 128 | 128 | 4 | 128 | 128 | 128 | 8 | 8 | 128 | > 128 | 128 | 128 | – |
